The structures appear in SMILES notation. Calls of active or inactive are those of the source. The calls are words filed in the database; no cut-off is given here.

For one experiment, the system named is HT-29. Description: Cytotoxicity against human HT-29 cells incubated for 72 hrs by Cell titer blue assay. Format: functional, cell-based. The conditions noted are these: HT-29, 72 h. In short, it runs like this: (§1)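 Cells grown in RPMI 1640 with 10% FBS, penicillin and streptomycin at 37 °C, 5% CO₂; 5,000 log-phase cells per well seeded, left overnight, then exposed 72 h to serial dilutions from DMSO (DMSO vehicle; paclitaxel positive control). Viability read by CellTiter-Blue absorbance; IC50 relative to vehicle by nonlinear regression; triplicate, three independent experiments.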

In the next experiment the test system is OVCAR-5. Description: Cytotoxicity against human OVCAR-5 cells incubated for 72 hrs by Cell titer blue assay. The conditions noted are these: OVCAR-5, 72 h. The experiment is classed as functional, cell-based. In short, it runs like this: as §1
(In general: The colour change of resazurin is a common sign of viable cells or microbes.)

The test system of another experiment is OVCAR-3. The experiment in a line: Cytotoxicity against human OVCAR-3 cells incubated for 72 hrs by Cell titer blue assay. The conditions noted are these: OVCAR-3, 72 h. The experiment is classed as functional, cell-based. In short, it runs like this: as §1
Experiment [1] deals with MDA-MB-231. Description: Effect on PI3K expression in human MDA-MB-231 cells at 1 to 10 uM incubated for 72 hrs by Western blot analysis. The conditions noted are these: dose 1-10 µM. The experiment is classed as functional, cell-based. The procedure, abridged: (§2)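 MDA-MB-231 cells in DMEM with 10% FBS, penicillin and streptomycin; 5,000 cells per well seeded, left overnight, then exposed to 1.0, 5.0 or 10.0 µM (from DMSO) for 72 h at 37 °C. Surviving cells lysed in RIPA with 1 mM EDTA and protease inhibitors; equal protein (BCA) immunoblotted, signals normalized to β-actin; three independent experiments, t test versus control.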
In general terms: In western blotting, separated proteins are transferred to a membrane and probed.

Experiment [2] relates to MDA-MB-231. The experiment in a line: Downregulation of NF kappaB p50 expression in human MDA-MB-231 cells at 1 to 10 uM incubated for 72 hrs by Western blot analysis. The conditions noted are these: dose 1-10 µM.
In experiment [3] the test system is MDA-MB-231. Description: Effect on NF-kappaB p52 expression in human MDA-MB-231 cells at 1 to 10 uM incubated for 72 hrs by Western blot analysis. Format: functional, cell-based. The following applies: dose 1-10 µM. The procedure, abridged: as §2
Experiment [4] deals with MDA-MB-231. The experiment in a line: Upregulation of Akt expression in human MDA-MB-231 cells at 1 to 10 uM incubated for 72 hrs by Western blot analysis. The experiment is classed as functional, cell-based. The following applies: dose 1-10 µM. The procedure, abridged: as §2
Experiment [5] has as its system MDA-MB-231. The experiment in a line: Upregulation of p-Akt expression in human MDA-MB-231 cells at 0.48 uM incubated for 5 hrs by Western blot analysis. Format: functional, cell-based. In short, it runs like this: (§3)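 MDA-MB-231 cells in DMEM with 10% FBS and antibiotics, seeded overnight, then exposed to 0.5 µM or 0.48 µM (from DMSO) for 5 h at 37 °C. Cells washed in cold PBS, lysed in RIPA with EDTA and protease inhibitors; equal protein immunoblotted for p-Akt or NF-κB p50, normalized to β-actin; n = 3, t test versus control.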

Experiment [6] concerns MDA-MB-231. The experiment in a line: Downregulation of NF-kappaB p50 expression in human MDA-MB-231 cells at 0.48 uM incubated for 5 hrs by Western blot analysis. Format: functional, cell-based. In short, it runs like this:
as §3

Experiment [7] deals with MDA-MB-231. The experiment in a line: Upregulation of NF kappaB p65 expression in human MDA-MB-231 cells at 1 to 10 uM incubated for 72 hrs by Western blot analysis. The conditions noted are these: dose 1-10 µM. Format: functional, cell-based. The procedure, abridged: as §2
Experiment [8] deals with MDA-MB-231. Description: Downregulation of NF-kappaB p50 expression in human MDA-MB-231 cells at 0.5 uM incubated for 5 hrs by Western blot analysis. Format: functional, cell-based. In short, it runs like this:
as §3

The subject of another experiment is MDA-MB-435. The experiment in a line: Cytotoxicity against human MDA-MB-435 cells incubated for 72 hrs by Cell titer blue assay. Format: functional, cell-based. The following applies: MDA-MB-435, 72 h. In short, it runs like this:
as §1

Experiment [9] concerns MDA-MB-231. Description: Downregulation of NF kappaB p52 expression in human MDA-MB-231 cells at 5 to 10 uM incubated for 72 hrs by Western blot analysis. The experiment is classed as functional, cell-based. The conditions noted are these: dose 5-10 µM. In short, it runs like this: as §2
The subject of experiment [10] is MDA-MB-231. Description: Upregulation of p-Akt expression in human MDA-MB-231 cells at 0.5 uM incubated for 5 hrs by Western blot analysis. Format: functional, cell-based. The procedure, abridged: as §3
Experiment [11] in a line: Cytotoxicity against human FT194 cells incubated for 72 hrs by Cell titer blue assay. The experiment is classed as functional, cell-based. The following applies: FT194, 72 h. The procedure, abridged:
as §1

The target in experiment [12] is Sodium/potassium-transporting ATPase (Sus scrofa). Description: Inhibition of NA+/K+ ATPase (porcine cerebral cortex) activity incubated for 15 mins in presence of ATP by ADP-Glo assay. On the technique in general: ADP-Glo first removes unused ATP, then detects ADP through luciferase.
The subject of experiment [13] is MDA-MB-231. Description: Cytotoxicity against human MDA-MB-231 cells incubated for 72 hrs by Cell titer blue assay. The conditions noted are these: MDA-MB-231, 72 h. The experiment is classed as functional, cell-based. In short, it runs like this: as §1

For the compound `CC(=O)O[C@H]1C(=O)[C@@]2(C)[C@H]([C@H](OC(=O)c3ccccc3)[C@]3(O)C[C@H](OC(=O)[C@H](O)[C@@H](NC(=O)c4ccccc4)c4ccccc4)C(C)=C1C3(C)C)[C@]1(OC(C)=O)CO[C@@H]1C[C@@H]2O` [PACLITAXEL], the figures for the half-maximal inhibitory concentration (IC50) in the experiment on HT-29, in the experiment with OVCAR-5 and with OVCAR-3 were 3400 nM, 7300 nM and 4.9 nM, respectively.

Take `C[C@H]1O[C@@H](O[C@H]2[C@@H](O)C[C@H](O[C@H]3[C@@H](O)C[C@H](O[C@H]4CC[C@@]5(C)[C@H](CC[C@@H]6[C@@H]5C[C@@H](O)[C@]5(C)[C@@H](C7=CC(=O)OC7)CC[C@]65O)C4)O[C@@H]3C)O[C@@H]2C)C[C@H](O)[C@@H]1O`: the result in the experiment with MDA-MB-231 [1], with MDA-MB-231 [3] and in the experiment with MDA-MB-231 [6] was inactive. Besides, the result in the experiment with MDA-MB-231 [2], with MDA-MB-231 [4], in the experiment with MDA-MB-231 [5] and with MDA-MB-231 [7] was Active.

`CO[C@H]1C[C@H](O[C@H]2CC[C@]3(C)C4[C@H](O)C(=O)[C@]5(C)[C@@H](C6=CC(=O)OC6)CC[C@]5(O)[C@@]45O[C@H]5C[C@@H]3C2)O[C@@H](C)[C@@H]1O` (stereo not given in full): the IC50 (usually the concentration that gives 50% inhibition) in the experiment on HT-29 was 220 nM; in the experiment on OVCAR-5 it was 440 nM; with MDA-MB-435, 200 nM; in [11], 1100 nM; in the experiment with OVCAR-3, 140 nM; in experiment [12], 1200 nM. This compound gave a half-maximal inhibitory concentration (IC50) in the experiment on MDA-MB-231 [13] of 500 nM. The result in the experiment on MDA-MB-231 [1], in the experiment with MDA-MB-231 [3] and in the experiment with MDA-MB-231 [8] was inactive. For the same compound, the outcome in the experiment on MDA-MB-231 [2], in the experiment with MDA-MB-231 [4], in the experiment with MDA-MB-231 [9], in the experiment on MDA-MB-231 [10] and in the experiment with MDA-MB-231 [7] was Active.

The record behind these values is ChEMBL document CHEMBL5321243, “The Cytotoxic Cardiac Glycoside (-)-Cryptanoside A from the Stems of Cryptolepis dubia and Its Molecular Targets” (J Nat Prod, 2023).
